In article PMC3157688 (The FASEB Journal, 2011):

What was measured:
[1] = system: human APP processing in the brain of APP[V717I]-transgenic mice; experiment: Immunoblot of sAPPα and full-length APP in brain homogenates, first study; type: in vivo, mouse; conditions: 10 μg daily intranasal, administration solution 1, 3 mo; 4-mo-old male mice
Method in brief: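 Male APP[V717I] mice (FVB/N background), 1 mo old, received the test compound intranasally at 10 μg/d (1 μg/μl, 5 μl/nostril), 5 d/wk for 3 mo. Vehicle: NaCl/citric acid/disodium phosphate/benzalkonium chloride water solution. Controls (n=8) received carrier alone. Hemispheres homogenized in ice-cold 20 mM Tris-HCl pH 8.5 plus protease inhibitors, then centrifuged at 100,000 g for 1 h at 4°C. sAPPα probed with 6E10 and a 35S-labeled or peroxidase-coupled secondary.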

[2] = system: brain mRNA levels of APP[V717I] transgenic mice; experiment: Quantitative real-time RT-PCR of brain mRNA levels; type: in vivo, mouse; conditions: 6-mo-old mice, 3 mo intranasal treatment; n=7/group
[3] = system: APP[V717I]-transgenic mice; experiment: Open field activity and enriched open field; type: in vivo, mouse; conditions: 6-mo-old mice after 3 mo of daily intranasal treatment; data not shown
[4] = system: healthy human male subjects; conditions: cited from earlier work

In the case of “pituitary adenylate cyclase-activating polypeptide [PACAP38]”, the “expression level of full-length APP in the brain” value [1] is reported as “no influence”, the “ADAM10 gene expression in brain (in words)” value [2] is reported as “not caused by increased ADAM10 and ADAM17 gene expression” and the “ADAM17 gene expression in brain (in words)” value [2] is reported as “not caused by increased ADAM10 and ADAM17 gene expression”. The “activity and exploration-related parameters, difference between the tested groups” value [3] was “no differences” and the “tolerability of inhaled peptide” value [4] was “well tolerated without systemic side-effects”.
